# Measurements gathered from unrelated publications.
# Lines come from different studies, so protocols differ.
# KIT L576P: Mast/stem cell growth factor receptor Kit (KIT, Homo sapiens, UniProt P10721, L576P)
# KIT: Mast/stem cell growth factor receptor Kit (KIT, Homo sapiens, UniProt P10721)
# KIT D816H: Mast/stem cell growth factor receptor Kit (KIT, Homo sapiens, UniProt P10721, D816H)
# KIT D816V: Mast/stem cell growth factor receptor Kit (KIT, Homo sapiens, UniProt P10721, D816V)
# KIT A829P: Mast/stem cell growth factor receptor Kit (KIT, Homo sapiens, UniProt P10721, A829P)
# KIT V559D/V654A: Mast/stem cell growth factor receptor Kit (KIT, Homo sapiens, UniProt P10721, V559D/V654A)
# KIT autoinhibited: Mast/stem cell growth factor receptor Kit, autoinhibited (KIT, Homo sapiens, UniProt P10721)
# KIT T670I/V559D: Mast/stem cell growth factor receptor Kit (KIT, Homo sapiens, UniProt P10721, T670I/V559D)
Compound,target,test,conditions,remaining binding
C[C@@H]1CCN(c2nccc(-c3cnn4ncccc34)n2)C1,KIT L576P,binding,1 µM,100%
COc1ncc2cc3ccccc3nc2c1C#N,KIT,"cell-free assay, competition with immobilised ligand",5 µM,92%
O=C(O)[C@@H]1[C@@H](Cn2nnc3ccccc3c2=O)CC[C@H]1C(=O)c1ccc(OCCC2CCOCC2)cc1,KIT D816H,"cell-free assay, competition with immobilised ligand",1 µM,68%
O=C(c1ccc(Nc2ncc(Cl)c(-c3ccc(Cl)s3)n2)cc1)N1CCC(N2CCCC2)CC1,KIT D816V,"binding, competition with immobilised ligand",1 µM,17%
CNC(=O)[C@@H]1CC[C@@H](n2c(-c3ccc4cnccc4c3)nc3ccc(C(=O)NCc4cccc(C(N)=O)c4)cc32)C1,KIT D816V,"binding, competition with immobilised ligand",1 µM,99%
O=C(Nc1c[nH]nc1C(=O)NC1CCNCC1)c1cc(F)cc(F)c1,KIT A829P,"binding, competition with immobilised ligand",1 µM,92%
CN(C)c1nccc(-c2cnn3ncccc23)n1,KIT D816V,binding,1 µM,60%
C[C@@H](c1ccc(-n2cnc3c(N)ncnc32)cc1)N1CCc2nn(C)c(Cc3ccccc3)c2C1=O,KIT L576P,"binding, competition with immobilised ligand",0.1 µM,17%
C=CC(=O)N1CCC(C(=O)NCC(=O)N2CCN(c3nc(-c4cnc(N)nc4C(F)F)nc(N4CCOCC4)n3)CC2)CC1,KIT V559D/V654A,"binding, competition with immobilised ligand",1 µM,100%
Nc1ncc2c(n1)-c1c([nH]c3ccc(C#CC4CC4)cc13)CCCC2,KIT,"binding, competition with immobilised ligand",1 µM,95%
CCN1CCN(Cc2ccc(C(=O)Nc3ccc(C)c(Oc4ccc5c(c4)CC(=O)N5)c3)cc2C(F)(F)F)CC1,KIT D816H,"binding, competition with immobilised ligand",1 µM,100%
Cc1cnn2ncc(-c3ccnc(N(C)C)n3)c2c1,KIT,binding,1 µM,100%
Cc1c(C(=O)O)cc(-c2ccc(C3CCNCC3)cc2)c2ccc(-c3ccc(C(F)(F)F)cc3)cc12,KIT D816H,"binding, competition with immobilised ligand",1 µM,100%
COc1cnc(Nc2cccc(S(N)(=O)=O)c2)nc1N1CCN(c2ccccc2)C(=O)C1,KIT autoinhibited,"binding, competition with immobilised ligand",1 µM,95%
O=c1nc(-c2ccccn2)sc2ccccc12,KIT V559D/V654A,"binding, competition with immobilised ligand",1 µM,100%
COc1ccnn2ncc(-c3ccnc(N(C)C)n3)c12,KIT,binding,1 µM,100%
O=C(NCC1CCOCC1)c1n[nH]cc1NC(=O)c1c(F)cccc1F,KIT A829P,"binding, competition with immobilised ligand",1 µM,84%
CN1CCN(c2ccc(Nc3nccc(-c4ccccc4)n3)cc2C(F)(F)F)CC1,KIT A829P,binding,10 µM,20%
NS(=O)(=O)c1cc(NC(=O)C2(c3ccccc3Cl)CC2)ccc1Oc1cccc(Cl)c1,KIT T670I/V559D,"cell-free assay, competition with immobilised ligand",1 µM,85%
CN(C)c1ncc(F)c(-c2cnn3ncccc23)n1,KIT T670I/V559D,binding,1 µM,100%
O=C(NCCCN1CCOCC1)c1ccc(Nc2nccc(-c3cc4ccccc4s3)n2)cc1,KIT autoinhibited,"binding, competition with immobilised ligand",1 µM,76%
c1cnn2ncc(-c3ccnc(N4CCC45COC5)n3)c2c1,KIT T670I/V559D,binding,1 µM,84%
O=C(NCCCN1CCOCC1)c1ccc(Nc2ncc(Cl)c(-c3ccc(Cl)s3)n2)cc1,KIT D816H,"binding, competition with immobilised ligand",1 µM,22%
CN1CCN(c2ccc(Nc3nccc(-c4cccc([N+](=O)[O-])c4)n3)cc2C(F)(F)F)CC1,KIT A829P,binding,10 µM,4.3%
CC(C)(O)c1cncc(-c2nc3ccc(F)cc3n2C2CC2)c1,KIT D816H,"cell-free assay, competition with immobilised ligand",1 µM,100%
O=C(c1ccc(Nc2ncc(Cl)c(-c3cc4ccccc4s3)n2)cc1)N1CCC(N2CCCC2)CC1,KIT A829P,"binding, competition with immobilised ligand",1 µM,19%
c1cncc(-c2cccc(Nc3nccc(NC4CCCCC4)n3)c2)c1,KIT autoinhibited,"binding, competition with immobilised ligand",10 µM,43%
O=C(Nc1cccnn1)N1CCC(=Cc2cccc(Oc3ccc(C(F)(F)F)cn3)c2)CC1,KIT L576P,"binding, competition with immobilised ligand",1 µM,0%
Cc1cnc(Nc2ccc(C(=O)N3CCC(N4CCCC4)CC3)cc2)nc1-c1cc2ccccc2s1,KIT D816V,"binding, competition with immobilised ligand",1 µM,5.2%
COc1cnc(Nc2cccc(S(N)(=O)=O)c2)nc1N1CCN(c2ccccc2)CC1,KIT D816V,"binding, competition with immobilised ligand",1 µM,92%
N[C@@H]1CCN(c2nccc(-c3cnn4ncccc34)n2)C1,KIT D816H,binding,1 µM,100%
Cc1cc(NC(=O)c2cccc(S(F)(F)(F)(F)F)c2)cc(-n2ccn3nc(-c4cccnc4)cc23)c1,KIT,"cell-free assay, competition with immobilised ligand",1 µM,89.5%
F[C@@H]1CCN(c2nccc(-c3cnn4ncccc34)n2)C1,KIT A829P,binding,1 µM,74%
CS(=O)(=O)N1CCCC(NC(=O)[C@H](CCC2CCCCC2)NC(=O)c2ccc(CNc3ncnc4c3nnn4-c3ccccc3)cc2)C1 (stereo partly shown),KIT T670I/V559D,"cell-free assay, competition with immobilised ligand",0.1 µM,100%
